Source: ChEMBL document CHEMBL1122169, “Inhibition of rat hepatic microsomal aminopyrine N-demethylase activity by benzimidazole derivatives. Quantitative structure-activity relationships” (J Med Chem, 1982)

Tests used:
[1] = Partition coefficient (logP); assay type: physicochemical; details: octanol/water
Cytochrome P450 2B1 = target: T1, Cytochrome P450 2B1 (Rattus norvegicus, UniProt P00176); experiment: Inhibitory potency to aminopyrine N-demethylase activity (P450) in hepatic microsomes from phenobarbitone-induced rats.; assay type: ADME, Liver; details: read-out: pI50 (converted)
T1 sequence (P00176 whole entry): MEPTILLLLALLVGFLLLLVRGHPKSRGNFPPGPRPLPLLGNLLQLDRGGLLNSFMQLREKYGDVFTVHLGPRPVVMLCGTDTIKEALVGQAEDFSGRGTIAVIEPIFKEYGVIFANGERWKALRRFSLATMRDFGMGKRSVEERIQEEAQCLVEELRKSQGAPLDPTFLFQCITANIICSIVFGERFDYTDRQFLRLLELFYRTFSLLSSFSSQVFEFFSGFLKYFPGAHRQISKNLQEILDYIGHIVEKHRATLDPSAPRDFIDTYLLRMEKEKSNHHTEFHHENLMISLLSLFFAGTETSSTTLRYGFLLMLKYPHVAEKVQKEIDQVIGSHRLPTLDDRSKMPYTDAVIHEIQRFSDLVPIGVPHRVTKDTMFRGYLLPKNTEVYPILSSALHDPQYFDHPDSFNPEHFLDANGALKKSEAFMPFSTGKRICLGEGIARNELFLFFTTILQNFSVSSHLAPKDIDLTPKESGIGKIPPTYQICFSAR
How it was run: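 Microsomes (105000g pellet) from livers of male Wistar rats (100–150 g) given phenobarbitone ip on consecutive days. A 3.0 mL mix in 0.1 M K phosphate, pH 7.4, held aminopyrine 1.61 μmol, NADPH-generating system, semicarbazide and 5.6 mg protein, run 15 min. Formaldehyde was read by Nash/Hantzsch. Inhibitor went in DMSO or 0.07 M HCl, with solvent in controls. I50 came from seven concentrations.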

Work on `c1ccc(-c2nc3ccccc3[nH]2)cc1` yielded a logP [1] of 2.87 and an IC50 (Cytochrome P450 2B1) of 55 µM.
Work on `CCCCCc1nc2ccccc2[nH]1` yielded a logP [1] of 3.43.
`Cc1nc2cc(C)c(C)cc2[nH]1` showed a logP [1] of 2.4.
Work on `CCc1nc2cc(C)c(C)cc2[nH]1` yielded a logP [1] of 2.9.
For `Cc1ccc2[nH]cnc2c1`, the logP [1] was 1.89.
Molecule `CCCCCCCCCCCc1nc2ccccc2[nH]1` has a logP [1] of 6.43.
Work on `O=[N+]([O-])c1ccc2[nH]cnc2c1` yielded a logP [1] of 1.64.
Work on `O=[N+]([O-])c1cccc2[nH]cnc12` yielded a logP [1] of 2.01.
Work on `Cc1cccc(OCc2nc3ccccc3[nH]2)c1` yielded a logP [1] of 3.14 and an IC50 (Cytochrome P450 2B1) of 28.8 µM.
In the case of `ClCc1nc2ccccc2[nH]1`, the logP [1] is reported as 1.15.
`c1ccc(CCCCc2nc3ccccc3[nH]2)cc1` gave a logP [1] of 4.96 and an IC50 (Cytochrome P450 2B1) of 15.1 µM.
Work on `CCCCCCCCCCCCCc1nc2ccccc2[nH]1` yielded a logP [1] of 7.43 and an IC50 (Cytochrome P450 2B1) of 22.9 µM.
Work on `OC(c1ccccc1)c1nc2ccccc2[nH]1` (stereo not given) yielded a logP [1] of 1.47.
With `CCc1nc2ccc(C)cc2[nH]1` the logP [1] was 2.44.
Work on `CCCCCCCc1nc2cc(C)c(C)cc2[nH]1` yielded a logP [1] of 5.4 and an IC50 (Cytochrome P450 2B1) of 44.7 µM.
`Brc1ccc(OCc2nc3ccccc3[nH]2)c(Br)c1` gave a logP [1] of 4.52 and an IC50 (Cytochrome P450 2B1) of 11 µM.
In the case of `Brc1cccc(Br)c1OCc1nc2ccccc2[nH]1`, the logP [1] is reported as 4.42 and the IC50 (Cytochrome P450 2B1) is reported as 11 µM.
Molecule `CCOc1ccc2[nH]c(C)nc2c1` has a logP [1] of 1.93 and an IC50 (Cytochrome P450 2B1) of 56.2 µM.
In the case of `CCCc1nc2cc(C)c(C)cc2[nH]1`, the logP [1] is reported as 3.4.
`c1ccc2c(Cc3nc4ccccc4[nH]3)cccc2c1` showed a logP [1] of 4.8 and an IC50 (Cytochrome P450 2B1) of 25.1 µM.
Molecule `CCCCCc1nc2cc(NC(C)=O)ccc2[nH]1` has a logP [1] of 2.61.
Work on `CCCCCCCCc1nc2ccccc2[nH]1` yielded a logP [1] of 4.93 and an IC50 (Cytochrome P450 2B1) of 28.8 µM.
Molecule `CCCCCCCc1nc2cc(C)ccc2[nH]1` has a logP [1] of 4.94 and an IC50 (Cytochrome P450 2B1) of 41.7 µM.
In the case of `O=C(c1ccccc1)c1ccc2[nH]cnc2c1`, the logP [1] is reported as 2.43 and the IC50 (Cytochrome P450 2B1) is reported as 20 µM.
For `c1ccc(OCCc2nc3ccccc3[nH]2)cc1`, the logP [1] was 3.16 and the IC50 (Cytochrome P450 2B1) was 25.1 µM.
For `CC(=O)Nc1ccc2nc(C)[nH]c2c1`, the logP [1] was 0.61.
With `c1ccc2[nH]c(C3CCCCC3)nc2c1` the logP [1] was 3.39 and the IC50 (Cytochrome P450 2B1) was 91.2 µM.
Work on `CCCCCCc1nc2ccccc2[nH]1` yielded a logP [1] of 3.93 and an IC50 (Cytochrome P450 2B1) of 32.4 µM.
`CCCCC(=O)Nc1ccc2nc(C)[nH]c2c1` showed a logP [1] of 2.11.
In the case of `Fc1ccc2[nH]cnc2c1`, the logP [1] is reported as 2.03.
`Brc1ccc(OCc2nc3ccccc3[nH]2)cc1` showed a logP [1] of 3.77 and an IC50 (Cytochrome P450 2B1) of 21.9 µM.
With `Cc1ccc2nc(C)[nH]c2c1` the logP [1] was 1.94.
`c1ccc(CCc2nc3ccccc3[nH]2)cc1` gave a logP [1] of 3.96 and an IC50 (Cytochrome P450 2B1) of 38.9 µM.
`Cc1nc2cc(Cl)cc(Cl)c2[nH]1` gave a logP [1] of 3.31 and an IC50 (Cytochrome P450 2B1) of 100 µM.
In the case of `CCOc1ccc2[nH]cnc2c1`, the logP [1] is reported as 1.88 and the IC50 (Cytochrome P450 2B1) is reported as 67.6 µM.
Molecule `CC(=O)Nc1cc(Cl)cc2[nH]c(C)nc12` has a logP [1] of 1.27.
In the case of `Clc1cc(Cl)c2[nH]cnc2c1`, the logP [1] is reported as 3.26 and the IC50 (Cytochrome P450 2B1) is reported as 53.7 µM.
For `Cc1cccc(Cc2nc3ccccc3[nH]2)c1C`, the logP [1] was 5.23 and the IC50 (Cytochrome P450 2B1) was 53.7 µM.
Molecule `CCc1ccc(OCc2nc3ccccc3[nH]2)cc1` has a logP [1] of 3.59 and an IC50 (Cytochrome P450 2B1) of 67.6 µM.
Work on `O=C(Nc1cc(Cl)cc2nc[nH]c12)c1ccccc1` yielded a logP [1] of 2.68 and an IC50 (Cytochrome P450 2B1) of 26.9 µM.
Work on `Clc1ccccc1OCc1nc2ccccc2[nH]1` yielded a logP [1] of 3.33 and an IC50 (Cytochrome P450 2B1) of 26.9 µM.
`CCCCc1nc2ccccc2[nH]1` showed a logP [1] of 2.93.
Work on `CC(C)Cc1nc2ccccc2[nH]1` yielded a logP [1] of 2.91.
Work on `c1ccc2[nH]c(C3CC3)nc2c1` yielded a logP [1] of 2.02.
For `c1ccc(CCCc2nc3ccccc3[nH]2)cc1`, the logP [1] was 4.46 and the IC50 (Cytochrome P450 2B1) was 19.1 µM.
With `Cc1nc2c(C)c(C)ccc2[nH]1` the logP [1] was 2.36.
For `Cc1nc2cc(NC(=O)c3ccccc3)ccc2[nH]1`, the logP [1] was 3.19.
`Clc1cc2nc[nH]c2cc1Cl` showed a logP [1] of 3.17 and an IC50 (Cytochrome P450 2B1) of 81.3 µM.
For `NCc1nc2ccccc2[nH]1`, the logP [1] was -0.06.
Work on `Cc1nc2ccccc2[nH]1` yielded a logP [1] of 1.43.
`CCCCCCCc1nc2ccccc2[nH]1` showed a logP [1] of 4.43.
For `CCCc1nc2ccccc2[nH]1`, the logP [1] was 2.43.
With `CCc1nc2ccccc2[nH]1` the logP [1] was 1.93.
Work on `Cc1nc2c([N+](=O)[O-])cc(Cl)cc2[nH]1` yielded a logP [1] of 3.06 and an IC50 (Cytochrome P450 2B1) of 100 µM.
With `CC(C)(C)c1nc2ccccc2[nH]1` the logP [1] was 2.86.
Molecule `c1ccc2c(c1)c1c(c3ccccc32)=NCN=1` has a logP [1] of 4.06 and an IC50 (Cytochrome P450 2B1) of 30.2 µM.
For `Cc1nc2ccc([N+](=O)[O-])cc2[nH]1`, the logP [1] was 1.69.
`O=[N+]([O-])c1cc(Cl)cc2[nH]cnc12` gave a logP [1] of 3.01.
Molecule `Cc1cc(C)cc(OCc2nc3ccccc3[nH]2)c1` has a logP [1] of 3.5 and an IC50 (Cytochrome P450 2B1) of 25.7 µM.
For `CCCCc1nc2cc(C)c(C)cc2[nH]1`, the logP [1] was 3.9 and the IC50 (Cytochrome P450 2B1) was 55 µM.
`Cc1cc(OCc2nc3ccccc3[nH]2)cc(C)c1Cl` showed a logP [1] of 4.43 and an IC50 (Cytochrome P450 2B1) of 30.2 µM.
`Brc1ccccc1OCc1nc2ccccc2[nH]1` showed a logP [1] of 3.51 and an IC50 (Cytochrome P450 2B1) of 12 µM.
`Clc1cccc(OCc2nc3ccccc3[nH]2)c1Cl` showed a logP [1] of 4.26 and an IC50 (Cytochrome P450 2B1) of 28.2 µM.
For `Clc1cccc(Cc2nc3ccccc3[nH]2)c1`, the logP [1] was 4.44 and the IC50 (Cytochrome P450 2B1) was 22.9 µM.
For `Cc1ccc(OCc2nc3ccccc3[nH]2)cc1`, the logP [1] was 3.12 and the IC50 (Cytochrome P450 2B1) was 44.7 µM.
`Clc1ccc(OCc2nc3ccccc3[nH]2)cc1` showed a logP [1] of 3.59 and an IC50 (Cytochrome P450 2B1) of 25.1 µM.
With `Clc1ccc(Cc2nc3ccccc3[nH]2)c(Cl)c1` the logP [1] was 5.32 and the IC50 (Cytochrome P450 2B1) was 15.1 µM.
Molecule `c1ccc2cc(Cc3nc4ccccc4[nH]3)ccc2c1` has a logP [1] of 4.79 and an IC50 (Cytochrome P450 2B1) of 18.2 µM.
Work on `CC(C)c1nc2ccccc2[nH]1` yielded a logP [1] of 2.41.
Molecule `c1ccc2c3c(ccc2c1)=NCN=3` has a logP [1] of 2.72 and an IC50 (Cytochrome P450 2B1) of 53.7 µM.
`Cc1ccc(OCc2nc3ccccc3[nH]2)cc1C` showed a logP [1] of 3.4 and an IC50 (Cytochrome P450 2B1) of 25.7 µM.
`c1ccc(OCc2nc3ccccc3[nH]2)cc1` gave a logP [1] of 2.66 and an IC50 (Cytochrome P450 2B1) of 69.2 µM.
In the case of `Cc1cccc2[nH]cnc12`, the logP [1] is reported as 1.86.
`FC(F)(F)c1nc2ccccc2[nH]1` gave a logP [1] of 2.39.
In the case of `Clc1ccc2[nH]cnc2c1`, the logP [1] is reported as 2.38.
`Cc1nc2cc(Cl)c(Cl)cc2[nH]1` gave a logP [1] of 3.22 and an IC50 (Cytochrome P450 2B1) of 81.3 µM.
In the case of `Cc1nc2cc(Cl)ccc2[nH]1`, the logP [1] is reported as 2.43.
For `c1ccc(-c2nc3ccccc3[nH]2)nc1`, the logP [1] was 2.38 and the IC50 (Cytochrome P450 2B1) was 64.6 µM.
`c1cncc(-c2nc3ccccc3[nH]2)c1` gave a logP [1] of 1.7.
For `c1ccc(Cc2nc3ccccc3[nH]2)cc1` [BENDAZOL], the logP [1] was 3.46 and the IC50 (Cytochrome P450 2B1) was 91.2 µM.
Work on `c1ccc2[nH]cnc2c1` [BENZIMIDAZOLE] yielded a logP [1] of 1.38.
